We go through five compounds from paper PMC5035150 (Journal of biological inorganic chemistry : JBIC : a …, 2015).

Data set [1] deals with KB-3-1 human cervical carcinoma cell line. The experiment in a line: Cytotoxicity, CellTiter-Glo, monolayer. It counts as cell-based. The gist of the method:
(§1)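 Monolayers in DMEM (4.5 g/L glucose, L-glutamine, penicillin/streptomycin, 10% FBS) at 37 °C, 5% CO2. […] Cells at 1000/well grown 24 h, then given test compound (from DMF, DMSO or 3 mM saline stock) as 1:3 serial dilutions in DMEM, DMF at most 0.25% final. After 72 h, CellTiter-Glo luminescence read, in triplicate.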
Background: ATP-based viability assays read luminescence as a measure of living cells.

For data set [2], the system named is cisplatin-resistant KB CP20 cells. The experiment in a line: Cytotoxicity, CellTiter-Glo, monolayer. It is filed as cell-based, human. The conditions noted are these: for IC50: read-out: IC50 KB CP20, 72 h; for resistance of CP20 cells: relative to parent KB-3-1 cells, monolayer (Table 1 data). The gist of the method:
as §1

For data set [3] the following is noted: pH 7.2.
For data set [4], the system named is cisplatin-resistant KB CP.5 cells. In words: Cytotoxicity, CellTiter-Glo, monolayer. It is filed as cell-based, human. The procedure, abridged: as §1
Data set [5] deals with phosphorylation of histone H2A.X in KB-3-1 cells. The experiment in a line: H2AX immunohistochemical staining. It is filed as cell-based, human. The conditions noted are these: 24 h treatment. The procedure, abridged: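 KB-3-1 cells (5 × 10^4 per chamber) grown 24 h, then exposed to Pt complexes (5–100 μM) for 24 h. Cells PBS-washed, fixed in 4% paraformaldehyde and blocked 1 h in PBS/5% normal horse serum/0.3% Triton X-100. Stained overnight at 4 °C with Alexa Fluor 647-conjugated anti-phospho-H2A.X (Ser139) rabbit mAb, counterstained with DAPI (2 μg/mL, 1 h), then imaged for γH2A.X foci by confocal microscopy.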

Data set [6] has as its system CP.5 cells grown in Matrigel. The experiment in a line: Cytotoxicity in three dimensional Matrigel culture, CellTiter-Glo. The conditions noted are these: for IC50: CP.5, Matrigel. It counts as cell-based, human. The gist of the method: (§2)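 Wells coated with 5 mg/mL Matrigel and gelled 30 min at 37 °C. Cells (1000/well) seeded over it in 2.5 mg/mL Matrigel and grown 1 day (single cells) or 4 days (spheroids). Test compound added as 1:3 serial dilutions in DMEM. Viability by CellTiter-Glo with 60 min lysis, run in triplicate.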

Data set [7] deals with KB-3-1 cells grown in Matrigel. The description is as above. It counts as cell-based, human. The note with it: KB-3-1, Matrigel. The procedure, abridged: as §2
The subject of data set [8] is cisplatin-resistant cell lines. The conditions noted are these: cited from earlier work.
The nature of a further data set: Distribution coefficient. The note with it: [octanol]:[phosphate-buffered saline, pH 7.2], fluorescence, mean ± SD.
Data set [9] has as its system CP20 cells relative to KB-3-1 cells. The experiment in a line: Cellular accumulation by flow cytometry. It counts as cell-based, human. The note with it: 25 μM, 45 min, normalized to KB-3-1. The procedure, abridged: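 Cells trypsinised (200,000 per tube), washed twice and resuspended in IMDM with 5% FBS containing fluorescent test compound (final 25 μM), then held 45 min at 37 °C. Cells rewashed, resuspended in PBS and kept on ice. FL-1 fluorescence read by flow cytometry (488 nm laser, 10,000 events per sample), normalised to parental KB-3-1 cells.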

The mark [10] stands for this setting: read-out: IC50 KB 3-1, solvent DMF, 72 h.
Where [11] appears, read: read-out: IC50 KB CP.5, solvent DMF, 72 h.
[12] abbreviates: relative to parent KB-3-1 cells, monolayer (Table 1 data).
Setting [13] is: read-out: IC50 3D 1 Day, grown 1 day (single-cell suspension).
Setting [14] is: read-out: IC50 3D 4 Day, grown 4 days (spheroids).
The mark [15] stands for this setting: read-out: IC50 2D, KB-3-1, 2D culture (Table 2).
The mark [16] stands for this setting: read-out: IC50 KB 3-1, solvent Saline, 72 h.
[17] abbreviates: read-out: IC50 2D, CP.5, 2D culture (Table 2).
Setting [18] is: read-out: IC50 KB CP.5, solvent Saline, 72 h.

Like-named read-outs stand apart in the source and are kept apart here.

With `CC1=CC(C)=[N+]2C1=Cc1ccc(CCC(=O)NCCNC(=O)C3C[NH][Pt]([Cl])([Cl])[NH]3)n1[B-]2(F)F` (stereo not drawn) [BODIPY-prop-Pt, [(2,3-Diamino-N-(2-(3-(5,5-difluoro-7,9-dimethyl-5H-4λ^4,5λ^4-dipyrrolo[1,2-c:2′,1′-f][1,3,2]diazaborinin-3-yl)propanamido)ethyl)propanamide)dichloroplatinum (II)]], the IC50 (commonly the concentration that inhibits the measured activity by half) was 21.5 ± 5.8 µM in data set [1] (setting [10]), 192 ± 50.3 µM in [2] (solvent DMF) and 44.6 ± 2.7 µM in [4] (setting [11]). The “resistance of CP20 cells” value in data set [2] amounted to 10 fold. For the same compound, in data set [3], the LogD (commonly lipophilicity at a set pH, counting ionised and neutral species) amounted to 0.66 ± 0.011. Moreover, the “resistance of CP.5 cells” value in data set [4] (setting [12]) stood at 2 fold. For the same compound, the γH2A.X foci entry in data set [5] (50 μM) was “did so at 50 μM”.
In the case of `NCCN.[Cl][Pt][Cl]` [[PtCl2(en)]], the IC50 was 298 ± 21.8 µM in data set [6] (setting [13]); greater than 500 µM in data set [6] (setting [14]); 21.4 ± 1 µM in data set [7] (setting [13]); 150 µM in [7] (setting [14]); 4.1 ± 0.2 µM in data set [1] (setting [15]); 1 ± 0.6 µM in data set [1] (setting [10]). Besides, the IC50 in [1] (setting [16]) was 2.7 ± 1.9 µM; in data set [2] (solvent DMF), greater than 500 µM; in [2] (solvent Saline), greater than 100 µM; in data set [4] (setting [17]), 107 ± 10.9 µM; in [4] (setting [11]), 150 ± 11.8 µM; in [4] (setting [18]) it was 94.9 ± 8.3 µM. In addition, in [4] (setting [12]), the “resistance of CP.5 cells” value was 40 fold. In data set [5] (25 μM), the “γH2A.X foci / DNA damage response” value is given as “strong DNA damage response”.
For the compound “[Pt(O,O′-cdbca)(NH3)2] [[^14C]carboplatin]”, the “reduction in accumulation in cisplatin-resistant cells” value in data set [8] is listed as 50–75%.
For `N.N.[Cl][Pt][Cl]` [Cisplatin, cis-[PtCl2(NH3)2]], in data set [6] (3D 4 day, relative to KB-3-1), the “resistance of CP.5 spheroids” value was determined as 3.4 fold. Also, the IC50 came out at 22.9 ± 4.6 µM in data set [6] (setting [13]); 32.1 ± 6.9 µM in data set [6] (setting [14]); 4.5 ± 0.7 µM in data set [7] (setting [13]); 9.4 ± 0.7 µM in data set [7] (setting [14]); 2.5 ± 0.1 µM in data set [1] (setting [15]); 1.8 ± 0.1 µM in data set [1] (setting [10]). Also, the IC50 in data set [1] (setting [16]) was 2.5 ± 0.2 µM; in [2] (solvent DMF), 125 ± 31.5 µM; in data set [2] (solvent Saline), greater than 100 µM; in data set [4] (setting [17]), 21 ± 2.8 µM; in data set [4] (setting [11]), 23.9 ± 5.3 µM; in data set [4] (setting [18]), 25.1 ± 3.4 µM. For the same compound, the “resistance of CP20 cells” value in [2] is recorded as 60 fold. Moreover, the “reduction in accumulation in cisplatin-resistant cells” value in data set [8] was 50–75%. The “resistance of CP.5 cells” value in data set [4] (2D (Table 2 data), relative to KB-3-1) turned out to be 8.4 fold; in [4] (setting [12]) it was 10 fold. Besides, the “γH2A.X foci / DNA damage response” value in data set [5] (5 μM) is on record as “strong DNA damage response”.
Turning to `CC1=CC(C)=[N+]2C1=Cc1ccc(CCC(=O)NCCNC(=O)OC(C)(C)C)n1[B-]2(F)F` [BODIPY-Boc, tert-Butyl (2-(3-(5,5-Difluoro-7,9-dimethyl-5H-4λ^4,5λ^4-dipyrrolo[1,2-c:2′,1′-f][1,3,2]diazaborinin-3-yl)propanamido)ethyl)carbamate], the IC50 amounted to 86.7 ± 0.8 µM in data set [1] (setting [10]), 53.6 ± 2.9 µM in data set [2] (solvent DMF) and 86.9 ± 4.4 µM in data set [4] (setting [11]). In the data set “Distribution coefficient”, this compound registered a LogD of 2.15 ± 0.023. The “reduction of accumulation in CP20 cells versus parent KB-3-1 cells” value in data set [9] is “unaffected”.
